Screening results as filed in PubChem.
An excerpt weighted towards active compounds, which were near 1.6% of everything screened.
ABHD4 inh = inhibits mouse alpha/beta hydrolase domain 4; Q8VD66; purified mABHD4, FP-Rh probe fluorescence polarization; inhibition, % at 8.92 µM; 370,000 compounds, 0.54% hits; AID 720543;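 active = inhibition exceeding the mean over every tested compound plus 3 SD, cut at about 30% in these data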;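 also: 0% = plate median of compound wells and 100% = S159A mutant with DMSO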
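Assay system: mABHD4 protein; medium: HEPES pH 7.0, NaCl, Pluronic buffer; dosing: 8.92 µM, single dose; schedule: 45 min + 60 min at 25 °C; signal: FP readout, ex 525 nm / em 598 nm; read-out: normalized percent inhibition of probe labeling; repeats: single replicate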
TCR-CD3 inh = human TCR-CD3 binding inhibition. 360,000 compounds, 0.37% hits. inhibition, % at 9.4 µM. TAMRA-labeled TCR probe fluorescence, biochemical; in the data active = inhibition above about 19%;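 also: recombinant mutant TCR 2C K166C tagged with TAMRA read by polarization; 0% = receptor in buffer alone and 100% = receptor with positive control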
SIAE primary = blocks human sialic acid acetylesterase | inhibition, % at 9.66 µM | SIAE FP-Rh probe binding, fluorescence polarization | 370,000 compounds, 0.69% hits | AID 1053197;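 active = inhibition above a cutoff: mean of compounds within the control limits plus 3 SD of those, cut at about 17% in these data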;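 also: 0% = plate median of compound wells and 100% = probe without SIAE protein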
HTRA1 inhibitor = HTRA1 (human) protease inhibition; Q92743; recombinant HTRA1, FP-rhodamine activity-based probe, fluorescence polarization; inhibition, % at 5.96 µM; 340,000 compounds, 0.5% hits; in the data active = inhibition above about 36%;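 also: 0% = enzyme with DMSO and 100% = wells lacking enzyme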
Target sequence (Q92743 whole entry, looked up): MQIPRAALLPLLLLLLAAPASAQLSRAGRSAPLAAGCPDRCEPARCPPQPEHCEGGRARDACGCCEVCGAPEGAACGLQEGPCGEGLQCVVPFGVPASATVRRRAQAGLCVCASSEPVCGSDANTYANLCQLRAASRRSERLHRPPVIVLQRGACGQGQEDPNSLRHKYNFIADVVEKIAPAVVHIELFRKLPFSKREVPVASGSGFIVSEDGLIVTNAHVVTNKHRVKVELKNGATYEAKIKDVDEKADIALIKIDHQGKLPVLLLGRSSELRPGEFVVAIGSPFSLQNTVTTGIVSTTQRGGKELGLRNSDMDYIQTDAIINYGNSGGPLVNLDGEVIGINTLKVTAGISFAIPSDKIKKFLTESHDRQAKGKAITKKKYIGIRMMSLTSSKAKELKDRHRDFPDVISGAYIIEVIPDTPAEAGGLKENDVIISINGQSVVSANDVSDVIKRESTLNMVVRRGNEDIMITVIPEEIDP
DAGLB inhibitor = blocks human DAGLB lipase activity; Q8NCG7; HEK293T DAGLB membrane lysate, EnzChek fluorogenic substrate; inhibition, % at 5.17 µM; 340,000 compounds, 0.059% hits; in the data active = inhibition above about 34%;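 also: 0% = enzyme with vehicle and 100% = wells lacking enzyme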
DAGLB inh conf = DAGLB (human) inhibition, confirmation screen. inhibition, % at 5.17 µM. 190 compounds, 73% hits. AID 504445. shares compounds with DAGLB inhibitor. HEK293T DAGLB membrane lysate, EnzChek fluorogenic substrate;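 active = mean inhibition over triplicate wells above a set limit taken from the primary lipase screen, cut at about 34% in these data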;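 also: 0% = DAGLB with DMSO and 100% = wells lacking DAGLB enzyme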
HTRA1 inh conf = HTRA1 (human) inhibition, confirmation; shares compounds with HTRA1 inhibitor; recombinant HTRA1, FP-rhodamine activity-based probe, fluorescence polarization; inhibition, % at 5.96 µM; 1,600 compounds, 66% hits;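 active = mean inhibition over three repeats above a set limit taken from the earlier primary screen, cut at about 37% in these data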;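 also: 0% = HTRA1 with DMSO and 100% = wells lacking HTRA1; inhibitors block probe binding so polarization drops and inhibition rises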
Numbers without * were called inactive; . = no result given; + = active, no number.

SMILES	ABHD4 inh	TCR-CD3 inh	SIAE primary	HTRA1 inhibitor	DAGLB inhibitor	DAGLB inh conf	others
CN(C)c1ccc(N=Nc2ccc(S(N)(=O)=O)cc2)cc1	-11	-3	-5	0	39*	39*
COc1ccc(S(=O)(=O)/N=C2\C=C(Nc3ccc(O)cc3)C(=O)c3ccccc32)cc1	75*	0	40*	84*	55*	50*	HTRA1 inh conf=+
CCOc1ccc(Nc2nnc(SCc3nc4ccccc4c(=O)[nH]3)s2)cc1	6	-4	4	-6	60*	74*
COc1ccc(C2/C=C\CN(C(=O)c3ccc(C)cc3)[C@H](Cc3ccccc3)C(=O)N2Cc2ccc(F)cc2)cc1 (stereo partly drawn)	.	.	.	-42	40*	39*
Oc1ccc(-c2nc3ccc4ccccc4c3c3c2CCC3)cc1O	15	-3	-2	41*	7	.	HTRA1 inh conf=56*
COC(=O)[C@]12C[C@H](CC(=O)NCC3CCCCC3)C(=O)N(Cc3ccco3)C1=C[C@H](C(C)C)O[C@@H]2C1CC1	9	.	1	.	.	.
Oc1c(CN2CCOCC2)ccc2ccccc12	27	4	7	11	2	.
COc1cc(O)c(C(CC(=O)N2CCC(C)CC2)c2ccc3c(c2)OCO3)c(OC)c1 (stereo not drawn)	0	.	4	.	.	.
CCOC(=O)/C(=N\Nc1ccc(OC)cc1)c1csc(Nc2ccccc2)n1	13	5	15	43*	3	.	HTRA1 inh conf=28
COc1ccc(C(C)=O)c(OC(=O)c2ccc(OC)c(OC)c2)c1	-6	2	2	1	0	.
COc1ccc(C(c2ccc(OC)cc2)N2CCN(C(=O)c3noc(C)c3[N+](=O)[O-])CC2)cc1	-6	.	-7	.	.	.
COc1cc(N=Nc2ccc(Br)cc2)cc(C=O)c1O	12	12	-8	46*	38*	28	HTRA1 inh conf=56*
CCCCCCCCCCC[C@@H](C[C@@H]1OC(=O)[C@H]1CCCCCC)OC(=O)[C@H](CC(C)C)NC=O	16	4	-11	0	49*	86*
O=C(NCC1COCCO1)C1CCN(S(=O)(=O)c2ccc(Br)s2)CC1 (stereo not drawn)	10	.	-3	.	.	.
Cc1cc(N=Nc2ccccc2)c(NCC(O)C(O)C(O)CO)cc1C (stereo not drawn)	14	-7	4	45*	45*	43*	HTRA1 inh conf=39*
COc1ccc(S(=O)(=O)N2CCOCC2)cc1OC	-3	11	-5	1	0	.
COc1ccc(C(=O)OCCN(C)C2CN(Cc3cn(Cc4cccc(F)c4)nn3)S(=O)(=O)C2)cc1OC (stereo not drawn)	1	.	5	.	.	.
O=C(COC(=O)c1cccnc1Cl)Nc1ccc(N2CCOCC2)cc1	2	-7	1	4	3	.
O=C(Nc1ccc(Cl)cc1)Nc1ccc2c(c1)N1CCN=C1S2	5	-15	19*	10	-15	.
Cc1ccc(N=Nc2ccc(O)c3ncccc23)cc1C	6	-1	7	39*	4	.	HTRA1 inh conf=82*
COc1ccc(-c2cc3ccccc3n2CC(O)Cn2nc(C)cc2C)cc1 (stereo not drawn)	-8	3	13	38*	0	.	HTRA1 inh conf=-11
COc1cc(Br)cc(/C=C/c2ccc3cccc(O)c3n2)c1O	13	0	11	31	0	.
COCC(=O)N(C)[C@H]1C[C@H]2c3[nH]c4cccc(-c5cccc(F)c5)c4c3CCN2C(=O)[C@H]1[C@H](C)O	-5	.	3	.	.	.
CC(=O)Nc1ccc(C=NNc2ccc([N+](=O)[O-])cc2S(=O)(=O)Nc2ccccc2C(=O)O)cc1	-14	2	-9	-45	10	.
COc1ccc2nc3cccc(OC)c3nc2c1	5	-10	-9	4	-1	.
SMILES	ABHD4 inh	TCR-CD3 inh	SIAE primary	HTRA1 inhibitor	DAGLB inhibitor	DAGLB inh conf	others
Cc1ccc(OCCNC(=O)[C@@H](Cc2ccccc2)NC(=O)[C@H]2O[C@@H](n3ccc(=O)[nH]c3=O)[C@H](O)[C@@H]2O)cc1C	-6	7	-4	.	.	.
CCC(C)N(Cc1ccc(OC)cc1OC)S(=O)(=O)c1cc(Br)ccc1Br (stereo not drawn)	-6	-2	-4	.	.	.
COC(=O)C[C@H]1C=C[C@@H](NC(=O)C2CC2)[C@@H](CO)O1	-13	3	-3	.	.	.
CCCCc1ccc2nc(NC(=O)c3cccs3)sc2c1	-13	.	-10	.	.	.
O=C(CCc1ccccc1)N/N=C/c1cc(Br)ccc1O	-3	-1	2	-41	2	.
C[C@@H]1CN(S(=O)(=O)C(C)(C)C)[C@H](CCO)/C1=C\CCO	2	-5	0	.	.	.
COc1ccc(OC)c(NC(=O)CSc2nnc(CNC(=O)c3ccccc3F)o2)c1	-4	6	9	-2	36*	-6
COc1ccc(S(=O)(=O)N2CCOCC2)cc1N=Nc1sc(N)nc1-c1ccccc1	16	2	5	19	56*	92*
COCCCN1C(=O)[C@H](CC(=O)N2CCCCC2)[C@]2(C(=O)OC)CCCCC=C12	6	.	6	.	.	.
CCCCn1c(N)c(N(CCC(C)C)C(=O)C2CCCO2)c(=O)[nH]c1=O (stereo not drawn)	-1	4	4	-2	-2	.
CCOc1ccc(/C=C/C(=O)c2cc(Br)ccc(=O)c2O)cc1	23	10	16	51*	9	.	HTRA1 inh conf=44*
Nc1nc(-c2ccccc2)c(N=Nc2cccnc2)s1	1	10	-3	11	51*	50*
C/C(=N\Nc1ccc(S(N)(=O)=O)cc1[N+](=O)[O-])c1ccc2c(c1)OCO2	0	1	4	9	37*	42*
CCc1ccc(NC(=S)Nc2ccc(S(=O)(=O)Nc3ncccn3)cc2)cc1	-1	-4	6	3	54*	-1
CCN(CC)S(=O)(=O)c1ccc(N/N=C(\C)c2ccc3c(c2)OCO3)c([N+](=O)[O-])c1	-9	2	3	2	-2	.
COc1ccc(O)cc1CN1CCN(c2ncc(Cc3ccccc3)cn2)CC1	0	-7	5	.	.	.
CC(=O)Nc1sc2c(c1-c1nc3ccccc3s1)CCCNC2	4	.	5	.	.	.
O=C(NCCc1ccc(O)c(O)c1)C1COc2ccccc2O1 (stereo not drawn)	28	5	5	40*	1	.	HTRA1 inh conf=61*
CC1(C)CCCN(C(=O)c2ccc3c(c2NCCO)C(=O)c2ccccc2C3=O)C1	5	-17	6	42*	41*	45*	HTRA1 inh conf=39*
COc1ccc(N/C=C2\C(=O)CCc3c2oc2cc(Cl)c(O)c(Cl)c32)cc1	29	1	9	19	36*	38*
Cc1cc(N(CCO)CCO)ccc1C(c1ccc(N(CCO)CCO)cc1C)c1ccccc1Cl	16	6	10	41*	7	.	HTRA1 inh conf=30
